From ChEMBL document CHEMBL2086242, “Synthesis and SAR studies of mono O-prenylated coumarins as potent 15-lipoxygenase inhibitors” (Eur J Med Chem, 2012)
Activity calls are given as the source filed them. The calls are words filed in the database; no cut-off is given here.

Assays:
[1] = Inhibition of soybean 15-lipoxygenase by MBTH-DMAB method; parameters: species or system Glycine max
How it was run: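 Test sample in ethanol was preincubated 5 min at room temperature with SLO (stock 4000 units/mL) in 50 mM phosphate, pH 7.0, with an ethanol control. Linoleic acid (Tween 20/KOH) started peroxidation. After 7 min, DMAB (solution A) and then MBTH with hemoglobin at pH 5.0 (solution B) developed colour. After 5 min more, 2% SDS stopped the reaction.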

[2] = biological target: T1, Polyunsaturated fatty acid lipoxygenase ALOX15 (Homo sapiens, UniProt P16050); test: Inhibition of recombinant human 15-lipoxygenase by MBTH-DMAB method
T1 sequence (P16050 whole entry): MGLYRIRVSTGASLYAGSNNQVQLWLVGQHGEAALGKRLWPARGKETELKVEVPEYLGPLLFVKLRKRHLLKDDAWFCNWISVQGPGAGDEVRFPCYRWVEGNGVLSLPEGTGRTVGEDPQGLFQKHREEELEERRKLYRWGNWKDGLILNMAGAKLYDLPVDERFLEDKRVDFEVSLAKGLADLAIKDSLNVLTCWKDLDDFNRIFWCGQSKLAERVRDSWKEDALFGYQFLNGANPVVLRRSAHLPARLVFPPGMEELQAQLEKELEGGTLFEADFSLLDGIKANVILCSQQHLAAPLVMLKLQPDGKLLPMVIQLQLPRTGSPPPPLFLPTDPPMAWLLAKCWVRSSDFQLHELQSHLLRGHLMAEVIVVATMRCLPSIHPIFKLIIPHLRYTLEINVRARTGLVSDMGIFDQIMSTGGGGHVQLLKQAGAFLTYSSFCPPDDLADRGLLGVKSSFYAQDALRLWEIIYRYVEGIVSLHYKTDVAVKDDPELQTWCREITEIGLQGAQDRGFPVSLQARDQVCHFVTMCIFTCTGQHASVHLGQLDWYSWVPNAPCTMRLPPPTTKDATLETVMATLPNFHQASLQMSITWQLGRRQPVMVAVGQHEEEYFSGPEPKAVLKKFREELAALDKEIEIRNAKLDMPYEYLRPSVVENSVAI

[3] = test system: Glycine max; test: Competitive inhibition of soybean 15-lipoxygenase at 1.25 to 5 uM by Lineweaver-Burk plot
How it was run: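 Soybean 15-lipoxygenase activity was read by the MBTH–DMAB end-point method at linoleic acid levels of 25, 50, 100 and 200, plotted as double-reciprocal (Lineweaver–Burk) curves with and without inhibitor.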

Row | Compound | IC50 [1] [µM] | IC50 [2] [µM] | inhibition [3]
1 | CC(C)=CCOc1cccc2ccc(=O)oc12 | 46.5 | – | –
2 | CC(C)=CCOc1cccc2oc(=O)ccc12 | 39.8 | – | –
3 | CC(C)=CCC/C(C)=C/CC/C(C)=C/COc1cc2ccccc2oc1=O | 1.7 | > 50 | Active
4 | CC(C)=CCC/C(C)=C/CC/C(C)=C/COc1ccccc1 [FARNESYL PHENYL ETHER] | 2.7 | > 50 | –
5 | CC(C)=CCC/C(C)=C/COc1cccc2oc(=O)ccc12 | 2.8 | – | –
6 | CC(C)=CCC/C(C)=C/CC/C(C)=C/COc1cccc2oc(=O)ccc12 | 0.8 | 3.6 | –
7 | CC(C)=CCC/C(C)=C/CC/C(C)=C/COc1ccc2oc(=O)ccc2c1 | 2.1 | 1.3 | –
8 | CC(C)=CCC/C(C)=C/CC/C(C)=C/COc1cccc2ccc(=O)oc12 | 5.8 | – | –
9 | CC(C)=CCOc1ccc2oc(=O)ccc2c1 | 69.4 | – | –
10 | CC(C)=CCC/C(C)=C/CC/C(C)=C/COc1cc(=O)oc2ccccc12 | 3.5 | – | –

More lines, in order of falling IC50 [1], values ahead:

Row | IC50 [1] [µM] | IC50 [2] [µM] | inhibition [3] | Compound
11 | 60.4 | – | – | CC(C)=CCOc1ccc2ccc(=O)oc2c1 [7-PRENYLOXYCOUMARIN]
12 | 54.4 | – | – | CC(C)=CCOc1cc2ccccc2oc1=O
13 | 43.9 | – | – | CC(C)=CCOc1cc(=O)oc2ccccc12
14 | 39.4 | – | – | O=C(O)/C=C/c1ccc(O)c(O)c1 [CAFFEIC ACID]
15 | 21.2 | – | – | Cc1nc(N2CCN(C)CC2)nc2c1Nc1ccccc1S2
16 | 9.6 | 6.8 | – | CC(C)=CCC/C(C)=C/COc1ccc2oc(=O)ccc2c1
17 | 8.1 | – | – | CC(C)=CCC/C(C)=C/COc1cccc2ccc(=O)oc12
18 | 6.3 | – | – | CC(C)=CCC/C(C)=C/COc1ccc2ccc(=O)oc2c1 [AURAPTENE]
19 | 5.6 | 42.6 | – | CC(C)=CCC/C(C)=C/COc1cc(=O)oc2ccccc12
20 | 4.7 | > 100 | – | CC(C)=CCC/C(C)=C/COc1cc2ccccc2oc1=O
21 | 3.1 | – | – | CC(C)=CCC/C(C)=C/CC/C(C)=C/COc1ccc2ccc(=O)oc2c1 [UMBELLIPRENIN]
